Data reported in ChEMBL document CHEMBL3272094 (J Med Chem, 1978).
Each block holds one compound with its values, some of them ahead of it. Active and inactive are the calls of the source. No cut-off for these calls is given here.

How the values were obtained:
[1] = Competitive inhibition of tyrosine hydroxylase (unknown origin); set-up: species or system Homo sapiens
[2] = tested on: Felis catus; experiment: Inhibition of isoproterenol-induced tachycardia in cat at 100 ug/kg; format: functional
[3] = species on record: Cavia porcellus; experiment: Agonist activity at alpha-adrenergic receptor in guinea pig aortic strip assessed as induction of contraction
Method in brief: (§1)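 Spirally cut thoracic aortic strip (3 cm × 2 mm) from male guinea pig (400–900 g), in modified Krebs at 37.0 °C, gassed 95% O2/5% CO2. Initial tension 0.5 g, equilibrated ≥2 h. Isometric contraction recorded over cumulative dose-response curves, with each dose held until the response levelled (10 min). Responses expressed as % of maximum contraction to 10⁻⁴ M norepinephrine added after the last dose.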

[4] = tested on: Rattus norvegicus; experiment: Hypertensive effect in Wistar rat assessed as mean pressor response at 10 umol/kg in presence of phentolamine; format: functional
Method in brief: (§2)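 Rats given 1 or 10 μmol/kg iv as a 0.5 mL/kg saline bolus. Mean arterial pressure recorded and the pressor response corrected for the saline injection artifact. Reserpine groups received 2.5 mg/kg ip at 48 and 24 h before. Phentolamine 10 mg/kg iv was given 1 min before dosing. Means ± SEM, n=3–6.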

[5] = tested on: Rattus norvegicus; experiment: Hypertensive effect in Wistar rat assessed as mean arterial pressure at 10 umol/kg in presence of reserpine; format: functional, Artery; method in brief: as §2
[6] = tested on: Rattus norvegicus; experiment: Hypertensive effect in Wistar rat assessed as mean arterial pressure at 10 umol/kg in presence of phentolamine and reserpine; format: functional, Artery; method in brief: as §2
[7] = tested on: Rattus norvegicus; experiment: Hypertensive effect in Wistar rat assessed as mean pressor response at 10 umol/kg; format: functional; method in brief: as §2
[8] = tested on: Rattus norvegicus; experiment: Hypertensive effect in Wistar rat assessed as mean arterial pressure at 10 umol/kg; format: functional, Artery; method in brief: as §2
[9] = tested on: Rattus norvegicus; experiment: Hypertensive effect in Wistar rat assessed as mean arterial pressure at 1 umol/kg in presence of reserpine; format: functional, Artery; method in brief: as §2
[10] = tested on: Rattus norvegicus; experiment: Hypertensive effect in Wistar rat assessed as increase in blood pressure at 20 umol/kg administered repeatedly followed by infusion of 128 umol/kg for 90 secs in presence of reserpine; format: functional
Method in brief: (§3)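 Reserpine-pretreated rat given repeated iv injections of 20 μmol/kg, then 128 μmol/kg infused over 90 s. Arterial blood pressure recorded continuously, including time to return to preinjection level.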

[11] = tested on: Rattus norvegicus; experiment: Hypertensive effect in Wistar rat assessed as increase in blood pressure at 20 umol/kg administered repeatedly after 15 mins in presence of reserpine; format: functional, organism-based; method in brief: as §3
[12] = tested on: Rattus norvegicus; experiment: Hypertensive effect in Wistar rat assessed as mean pressor response at 1 umol/kg; format: functional; method in brief: as §2
[13] = tested on: Rattus norvegicus; experiment: Hypertensive effect in Wistar rat assessed as increase in mean arterial pressure at 10 umol/kg relative to control; format: functional, Artery; method in brief: as §2
[14] = tested on: Rattus norvegicus; experiment: Hypertensive effect in Wistar rat assessed as tachyphylaxis at 20 umol/kg administered repeatedly followed by infusion of 128 umol/kg for 90 secs in presence of reserpine; format: functional, organism-based; method in brief: as §3
[15] = species on record: Cavia porcellus; experiment: Agonist activity at alpha-adrenergic receptor in guinea pig aortic strip assessed as induction of contraction relative to norepinephrine; method in brief: as §1
[16] = tested on: Rattus norvegicus; experiment: Hypertensive effect in Wistar rat assessed as mean arterial pressure at 10 umol/kg in presence of phentolamine; format: functional, Artery; method in brief: as §2
[17] = tested on: Rattus norvegicus; experiment: Hypertensive effect in Wistar rat assessed as mean pressor response at 1 umol/kg in presence of reserpine; format: functional; method in brief: as §2
[18] = tested on: Rattus norvegicus; experiment: Hypertensive effect in Wistar rat assessed as mean arterial pressure at 1 umol/kg; format: functional, Artery; method in brief: as §2
[19] = tested on: Rattus norvegicus; experiment: Hypertensive effect in Wistar rat assessed as mean pressor response at 10 umol/kg in presence of reserpine; format: functional; method in brief: as §2
[20] = tested on: Rattus norvegicus; experiment: Hypertensive effect in Wistar rat assessed as increase in blood pressure at 20 umol/kg administered repeatedly in presence of reserpine; format: functional; method in brief: as §3
[21] = tested on: Rattus norvegicus; experiment: Hypertensive effect in Wistar rat assessed as mean pressor response at 10 umol/kg in presence of phentolamine and reserpine; format: functional; method in brief: as §2
[22] = species on record: Cavia porcellus; experiment: Agonist activity at alpha-adrenergic receptor in guinea pig aortic strip assessed as induction of contraction up to 3 x 10^-3 M in presence of phentolamine
[23] = biological target: Beta-1 adrenergic receptor (Cavia porcellus) (UniProt B0FL73); experiment: Positive chronotropic activity at beta-1 adrenergic receptor in guinea pig atria assessed as effect on force of atrial contraction up to 3 x 10^-4 M in presence of propranolol; conditions: Cardiac atrium, in the assay text read “atrial rate” for “force of atrial contraction”
Method in brief: (§4)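 Cumulative dosing of guinea pig atria up to 3×10⁻⁴ M with 10⁻⁶ M propranolol in the bath, at 37.0 °C with 1 g diastolic tension.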

[24] = tested on: Rattus norvegicus; experiment: Hypertensive effect in Wistar rat assessed as increase in heart rate at 1000 nmol/kg (reference value: 1 +/- 0.1 beats/min); format: functional
Method in brief: (§5)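 Intact rats; femoral or jugular vein cannulated. Doses of 1–1000 nmol/kg given as a 0.5 mL/kg iv saline bolus, each followed by a heparinized saline flush. Arterial pressure and heart rate taken from the oxygraph recording. A saline control was injected first. For the propranolol group, 1.0 mg/kg propranolol was given 5 min before 1.0 μmol/kg. Means ± SEM, n=3–4.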

[25] = tested on: Rattus norvegicus; experiment: Hypertensive effect in Wistar rat assessed as change in mean arterial pressure at 1000 nmol/kg in presence of propranolol (reference value: 7 +/- 2 mmHg); format: functional, Artery; method in brief: as §5
[26] = biological target: Beta-1 adrenergic receptor (Cavia porcellus) (UniProt B0FL73); conditions: Cardiac atrium
[27] = biological target: Beta-1 adrenergic receptor (Cavia porcellus) (UniProt B0FL73); experiment: Ionotropic activity at beta-1 adrenergic receptor in guinea pig atria assessed as effect on atrial rate up to 3 x 10^-4 M in presence of propranolol; conditions: Cardiac atrium, in the assay text read “force of atrial contraction” for “atrial rate”; method in brief: as §4
[28] = biological target: Beta-2 adrenergic receptor (Cavia porcellus) (UniProt Q8K4Z4); conditions: Trachea
[29] = tested on: Rattus norvegicus; experiment: Hypertensive effect in Wistar rat assessed as increase in heart rate at 10 nmol/kg (reference value: 1 +/- 0.1 beats/min); format: functional; method in brief: as §5
[30] = tested on: Rattus norvegicus; experiment: Hypertensive effect in Wistar rat assessed as increase in heart rate at 1000 nmol/kg in presence of propranolol (reference value: 1 +/- 0.1 beats/min); format: functional; method in brief: as §5
[31] = tested on: Rattus norvegicus; experiment: Hypertensive effect in Wistar rat assessed as change in mean arterial pressure at 10 nmol/kg (reference value: 7 +/- 2 mmHg); format: functional, Artery; method in brief: as §5
[32] = tested on: Rattus norvegicus; experiment: Hypertensive effect in Wistar rat assessed as increase in heart rate at 100 nmol/kg up to 1 min (reference value: 1 +/- 0.1 beats/min); format: functional; conditions: in the assay text read “up to 15 mins” for “up to 1 min”; method in brief: as §5
[33] = tested on: Rattus norvegicus; experiment: Hypertensive effect in Wistar rat assessed as increase in heart rate at 1 nmol/kg (reference value: 1 +/- 0.1 beats/min); format: functional; method in brief: as §5
[34] = biological target: Beta-2 adrenergic receptor (Cavia porcellus) (UniProt Q8K4Z4); experiment: Agonist activity at beta-2 adrenergic receptor in guinea pig trachea assessed as tracheal relaxation in presence of propranolol
[35] = biological target: Beta-1 adrenergic receptor (Cavia porcellus) (UniProt B0FL73); experiment: Agonist activity at beta-1 adrenergic receptor in guinea pig atria assessed as effect on atrial rate relative to (R,S)-isoproterenol; conditions: Cardiac atrium
Method in brief: (§6)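 Guinea pig atria (male, 400–900 g; some given reserpine 5.0 mg/kg ip 24 h before) in oxygenated bath at 37.0 °C, diastolic tension 1 g, steady beating reached first. Cumulative doses given 1 min apart. […] Points are means of ≥4 atria.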

[36] = biological target: Beta-1 adrenergic receptor (Cavia porcellus) (UniProt B0FL73); conditions: Cardiac atrium; remark: listed apart in the source
[37] = tested on: Rattus norvegicus; experiment: Hypertensive effect in Wistar rat assessed as change in mean arterial pressure at 1 nmol/kg (reference value: 7 +/- 2 mmHg); format: functional, Artery; method in brief: as §5
[38] = biological target: Beta-1 adrenergic receptor (Cavia porcellus) (UniProt B0FL73); experiment: Agonist activity at beta-1 adrenergic receptor in guinea pig atria assessed as effect on force of atrial contraction relative to (R,S)-isoproterenol; conditions: Cardiac atrium; method in brief: as §6
[39] = tested on: Rattus norvegicus; experiment: Hypertensive effect in Wistar rat assessed as change in mean arterial pressure at 100 nmol/kg up to 15 mins (reference value: 7 +/- 2 mmHg); format: functional, Artery; conditions: in the assay text read “up to 1 min” for “up to 15 mins”; method in brief: as §5
[40] = biological target: Beta-2 adrenergic receptor (Cavia porcellus) (UniProt Q8K4Z4); experiment: Agonist activity at beta-2 adrenergic receptor in guinea pig trachea assessed as tracheal relaxation relative to (R,S)-isoproterenol; set-up: Activity: scale not given: the % may be the effect or the level left
Method in brief: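 Tracheal chain from male guinea pig (some reserpine-pretreated, 5.0 mg/kg ip 24 h before), equilibrated 30 min at 1 g tension and contracted with 3.0×10⁻⁶ M methacholine for 10 min.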

[41] = species on record: Cavia porcellus; experiment: Ratio of relative activity for guinea pig beta-2 adrenergic receptor to relative activity for guinea pig beta-1 adrenergic receptor
[42] = tested on: Rattus norvegicus; experiment: Hypertensive effect in Wistar rat assessed as change in mean arterial pressure at 1000 nmol/kg (reference value: 7 +/- 2 mmHg); format: functional, Artery; method in brief: as §5
[43] = biological target: Beta-2 adrenergic receptor (Cavia porcellus) (UniProt Q8K4Z4); conditions: Trachea; remark: listed apart in the source
[44] = Octanol-water partition coefficient, log P of the compound; format: physicochemical

Sequence of Beta-2 adrenergic receptor (Cavia porcellus) (Q8K4Z4 whole entry, looked up): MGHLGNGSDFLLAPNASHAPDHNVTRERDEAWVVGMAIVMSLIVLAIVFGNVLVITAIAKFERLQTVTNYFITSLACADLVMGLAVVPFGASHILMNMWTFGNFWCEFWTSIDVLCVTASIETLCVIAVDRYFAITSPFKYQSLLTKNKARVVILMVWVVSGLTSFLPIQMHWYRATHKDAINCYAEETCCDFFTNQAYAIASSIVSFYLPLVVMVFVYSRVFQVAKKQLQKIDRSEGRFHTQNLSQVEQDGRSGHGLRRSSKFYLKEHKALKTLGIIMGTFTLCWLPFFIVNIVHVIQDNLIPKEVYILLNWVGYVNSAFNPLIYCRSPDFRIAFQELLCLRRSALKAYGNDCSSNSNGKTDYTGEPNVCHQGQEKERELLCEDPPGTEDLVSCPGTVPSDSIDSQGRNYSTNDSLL
Sequence of Beta-1 adrenergic receptor (Cavia porcellus) (B0FL73 1-467): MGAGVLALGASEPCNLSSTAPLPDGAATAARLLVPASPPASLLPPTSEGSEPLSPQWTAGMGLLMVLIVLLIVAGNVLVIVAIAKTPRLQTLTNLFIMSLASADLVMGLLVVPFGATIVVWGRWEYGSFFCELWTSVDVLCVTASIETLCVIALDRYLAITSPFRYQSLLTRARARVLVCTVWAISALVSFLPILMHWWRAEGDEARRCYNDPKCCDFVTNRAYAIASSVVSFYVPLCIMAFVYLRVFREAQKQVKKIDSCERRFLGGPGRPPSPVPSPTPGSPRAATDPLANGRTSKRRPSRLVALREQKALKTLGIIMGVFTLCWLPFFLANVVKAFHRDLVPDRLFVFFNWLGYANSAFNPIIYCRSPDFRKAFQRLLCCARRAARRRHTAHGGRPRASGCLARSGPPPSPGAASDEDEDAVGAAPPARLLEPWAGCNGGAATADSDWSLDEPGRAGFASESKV

Ki [1]: 20 µM
SMILES: N[C@@H](Cc1ccc2[nH]cnc2c1)C(=O)O

ED50 [3]: 8 µM
Activity [15]: 41%
Activity [22]: inactive
SMILES: NCC(O)c1ccc2[nH]cnc2c1 (racemic)
Activity [4]: -4 mmHg
Activity [5]: 70 mmHg
Activity [6]: 48 mmHg
Activity [7]: 39 mmHg
Activity [8]: 98 mmHg
Activity [9]: 73 mmHg
Activity [10]: 150 mmHg
Activity [11]: inactive
Activity [12]: 8 mmHg
Activity [13]: 40%
Activity [14]: inactive
Activity [16]: 46 mmHg
Activity [17]: 9 mmHg
Activity [18]: 82 mmHg
Activity [19]: 40 mmHg
Activity [20]: 150 mmHg
Activity [21]: -5 mmHg

Activity [23]: inactive
ED50 [26]: 6.2 µM
pD2 [26]: 5.21
Activity [27]: inactive
ED50 [28]: 1.6 µM
pD2 [28]: 5.78
fold change (FC) [34]: 2
%max [35]: 50%
Activity [35]: 0.355%
ED50 [36]: 3.8 µM
pD2 [36]: 5.42
%max [38]: 33%
%max [40]: 58%
Activity [40]: 4.79%
Ratio [41]: 13.5
SMILES: CC(C)NCC(O)c1ccc2[nH]cnc2c1 (racemic)
Activity [24]: 59 bpm
Activity [25]: 3 mmHg
Activity [29]: 12 bpm
Activity [30]: 13 bpm
Activity [31]: -6 mmHg
Activity [32]: 65 bpm
Activity [33]: 1 bpm
Activity [37]: 4 mmHg
Activity [39]: -12 mmHg
Activity [42]: -30 mmHg

More lines, now with the values behind:

SMILES: CC(C)NCC(O)c1ccc2[nH]c(=O)[nH]c2c1 (configuration not stated)
inhibition in vivo at 0.1 mg/kg [2]: 35%

SMILES: NC[C@H](O)c1ccc(O)c(O)c1
ED50 [3]: 1.1 µM

SMILES: CC(C)NCC(O)c1ccc(O)c(O)c1 (racemic)
ED50 [28]: 7.8 ×10⁻⁸ M
pD2 [28]: 7.1
ED50 [43]: 2.1 ×10⁻⁸ M

SMILES: Oc1ccccc1O [CATECHOL]
logP [44]: 0.88
